Reference: ChEMBL document CHEMBL1921722, “In vitro and in vivo evaluation of select kahalalide F analogs with antitumor and antifungal activities” (Bioorg Med Chem, 2011)
Calls of active or inactive are those of the source.

Tests used:
[1] = test system: MDA-MB-231; assay: Antitumor activity against human MDA-MB-231 cells xenografted in mouse assessed as tumor cell killing at 4.7 mg/kg, ip qd for 4 days by MTT assay; type: functional, organism-based; set-up: dose 4.7 mg/kg
Method in brief: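 Hollow-fiber assay in mice. Tumor lines were grown in RPMI-1640 with 10% FBS and 2 mM glutamine. Cells at 2 × 10^6 cells/ml were loaded into 1 mm PVDF fibers (500,000 Da cutoff), heat-sealed at 2 cm and held 24–48 h at 37 °C, 5% CO2 before implantation. Compound was given IP. Fibers were collected the day after the fourth treatment for MTT (OD 540 nm, group means). A ≥50% cut in percent net growth versus vehicle counted as positive.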

[2] = test system: SF-268; assay: Cytotoxicity against human SF268 cells assessed as cell growth at 80 uM by sulforhodamine B assay relative to control; type: functional; settings: read-out: Activity
[3] = test system: UACC-62; assay: Cytotoxicity against human UACC62 cells by sulforhodamine B assay; type: functional; settings: for TGI: read-out: pTGI (converted)
Method in brief: (§1)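 NCI Developmental Therapeutics Program 60-cell-line human tumor panel screen, run at NCI. A single-concentration pre-screen was followed by a five-concentration dose-response in 10-fold steps. GI50 is the concentration that reduces growth of treated cells to half that of untreated control cells. TGI is the concentration that completely halts growth.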

[4] = test system: MDA-MB-435; assay: Antitumor activity against human MDA-MB-435 cells xenografted in mouse assessed as tumor cell killing at 2.35 mg/kg, ip qd for 4 days by MTT assay; type: functional, organism-based; set-up: dose 2.35 mg/kg
[5] = test system: SW-620; assay: Cytotoxicity against human SW620 cells assessed as cell growth at 80 uM by sulforhodamine B assay relative to control; type: functional; settings: read-out: Activity
[6] = test system: CCRF-CEM; assay: Cytotoxicity against human CCRF-CEM cells by sulforhodamine B assay; type: functional
Method in brief: (§2)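 Run at NCI in the DTP 60-cell-line human tumor panel by standard procedure. Compounds were first screened at a single concentration, then tested at five tenfold-spaced concentrations. GI50 is the concentration reducing treated-cell growth to half that of untreated controls; TGI is the concentration completely halting growth.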

[7] = test system: PC-3; assay: Cytotoxicity against human PC3 cells assessed as cell growth at 80 uM by sulforhodamine B assay relative to control; type: functional; settings: read-out: Activity
[8] = test system: RXF 393; assay: Cytotoxicity against human RXF393 cells assessed as cell growth at 80 nM by sulforhodamine B assay relative to control; type: functional; settings: read-out: Activity
[9] = test system: SK-OV-3; assay: Cytotoxicity against human SKOV3 cells assessed as cell growth at 8 uM by sulforhodamine B assay relative to control; type: functional; settings: read-out: Activity
[10] = test system: U-251; assay: Antitumor activity against human U251 cells xenografted in mouse assessed as tumor cell killing at 2.35 mg/kg, ip qd for 4 days by MTT assay; type: functional, organism-based; set-up: dose 2.35 mg/kg
[11] = test system: CCRF-CEM; assay: Cytotoxicity against human CCRF-CEM cells assessed as cell growth at 8 uM by sulforhodamine B assay relative to control; type: functional; settings: read-out: Activity
[12] = test system: UACC-62; assay: Antitumor activity against human UACC62 cells xenografted in mouse assessed as tumor cell killing at 2.35 mg/kg, ip qd for 4 days by MTT assay; type: functional, organism-based; set-up: dose 2.35 mg/kg
[13] = test system: CCRF-CEM; assay: Cytotoxicity against human CCRF-CEM cells assessed as cell growth at 800 nM by sulforhodamine B assay relative to control; type: functional; settings: read-out: Activity
[14] = test system: DU-145; assay: Cytotoxicity against human DU145 cells by sulforhodamine B assay; type: functional
Method in brief: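 Run by the NCI Developmental Therapeutics Program on its 60-line human tumour cell panel using the standard procedure. Compounds went through a single-concentration prescreen first, and those active by NCI criteria went on to a five-concentration growth-inhibition test. GI50 is the concentration that cuts growth of treated cells to half that of untreated control cells.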

[15] = test system: K562; assay: Cytotoxicity against human K562 cells assessed as cell growth at 80 nM by sulforhodamine B assay relative to control; type: functional; settings: read-out: Activity
[16] = test system: OVCAR-5; assay: Antitumor activity against human OVCAR5 cells xenografted in mouse assessed as tumor cell killing at 2.35 mg/kg, ip qd for 4 days by MTT assay; type: functional, organism-based; set-up: dose 2.35 mg/kg
[17] = test system: SF-295; assay: Antitumor activity against human SF295 cells xenografted in mouse assessed as tumor cell killing at 2.35 mg/kg, ip qd for 4 days by MTT assay; type: functional, organism-based; set-up: dose 2.35 mg/kg
[18] = test system: CCRF-CEM; assay: Cytotoxicity against human CCRF-CEM cells assessed as cell growth at 80 nM by sulforhodamine B assay relative to control; type: functional; settings: read-out: Activity
[19] = test system: CCRF-CEM; assay: Cytotoxicity against human CCRF-CEM cells assessed as cell growth at 8 nM by sulforhodamine B assay relative to control; type: functional; settings: read-out: Activity
[20] = test system: CCRF-CEM; assay: Cytotoxicity against human CCRF-CEM cells assessed as cell growth at 80 uM by sulforhodamine B assay relative to control; type: functional; settings: read-out: Activity
[21] = test system: NCI-H522; assay: Cytotoxicity against human NCI-H522 cells assessed as cell growth at 8 uM by sulforhodamine B assay relative to control; type: functional; settings: read-out: Activity
[22] = test system: Hs-578T; assay: Cytotoxicity against human Hs578T cells assessed as cell growth at 800 nM by sulforhodamine B assay relative to control; type: functional; settings: read-out: Activity
[23] = test system: SR; assay: Cytotoxicity against human SR cells assessed as cell growth at 80 uM by sulforhodamine B assay relative to control; type: functional; settings: read-out: Activity
[24] = test system: SNB-19; assay: Cytotoxicity against human SNB19 cells by sulforhodamine B assay; type: functional; settings: for TGI: read-out: pTGI (converted); method in brief: as §1
[25] = test system: U-251; assay: Antitumor activity against human U251 cells xenografted in mouse assessed as tumor cell killing at 3.1 mg/kg, ip qd for 4 days by MTT assay; type: functional, organism-based; set-up: dose 3.1 mg/kg
[26] = test system: CAKI-1; assay: Cytotoxicity against human Caki1 cells assessed as cell growth at 80 uM by sulforhodamine B assay relative to control; type: functional; settings: read-out: Activity
[27] = test system: CAKI-1; assay: Cytotoxicity against human Caki1 cells assessed as cell growth at 8 uM by sulforhodamine B assay relative to control; type: functional; settings: read-out: Activity
[28] = test system: NCI-H522; assay: Antitumor activity against human NCI-H522 cells xenografted in mouse assessed as tumor cell killing at 3.1 mg/kg, ip qd for 4 days by MTT assay; type: functional, organism-based; set-up: dose 3.1 mg/kg
[29] = test system: CAKI-1; assay: Cytotoxicity against human Caki1 cells assessed as cell growth at 800 nM by sulforhodamine B assay relative to control; type: functional; settings: read-out: Activity
[30] = test system: CAKI-1; assay: Cytotoxicity against human Caki1 cells assessed as cell growth at 80 nM by sulforhodamine B assay relative to control; type: functional; settings: read-out: Activity
[31] = test system: OVCAR-5; assay: Antitumor activity against human OVCAR5 cells xenografted in mouse assessed as tumor cell killing at 3.1 mg/kg, ip qd for 4 days by MTT assay; type: functional, organism-based; set-up: dose 3.1 mg/kg
[32] = test system: SF-295; assay: Antitumor activity against human SF295 cells xenografted in mouse assessed as tumor cell killing at 3.1 mg/kg, ip qd for 4 days by MTT assay; type: functional, organism-based; set-up: dose 3.1 mg/kg
[33] = test system: MDA-MB-435; assay: Antitumor activity against human MDA-MB-435 cells xenografted in mouse assessed as tumor cell killing at 3.1 mg/kg, ip qd for 4 days by MTT assay; type: functional, organism-based; set-up: dose 3.1 mg/kg
[34] = test system: CAKI-1; assay: Cytotoxicity against human Caki1 cells by sulforhodamine B assay; type: functional; method in brief: as §2
[35] = test system: UACC-62; assay: Antitumor activity against human UACC62 cells xenografted in mouse assessed as tumor cell killing at 3.1 mg/kg, ip qd for 4 days by MTT assay; type: functional, organism-based; set-up: dose 3.1 mg/kg
[36] = read-out: pLC50 (the source's name) (converted)

Row | Compound | Activity [1] | GI50 [3] | LC50 [3] | TGI [3] | growth at 80 µM [5] | growth at 80 µM [7] | growth at 0.08 µM [8] | growth at 8 µM [9] | LC50 [14] | GI50 ([14]; read-out: GI50) | TGI ([14]; read-out: TGI) | GI50 ([14]; read-out: pGI50 (converted)) | TGI ([14]; read-out: pTGI (converted)) | growth at 0.08 µM [15] | growth at 8 µM [21] | growth at 0.8 µM [22] | GI50 [24] | TGI [24] | also measured
1 | C/C=C1\NC(=O)[C@H](Cc2ccccc2)NC(=O)[C@@H](C(C)C)NC(=O)[C@@H]([C@@H](C)CC)NC(=O)[C@H](NC(=O)[C@H](NC(=O)[C@H](CCCNCc2ccc(N3CCOCC3)cc2)NC(=O)[C@H]2CCCN2C(=O)[C@H](NC(=O)[C@@H](NC(=O)[C@@H](NC(=O)[C@H](NC(=O)CCCC(C)C)C(C)C)[C@@H](C)O)C(C)C)C(C)C)[C@@H](C)CC)[C@@H](C)OC(=O)[C@H](C(C)C)NC1=O | inactive | 1.35 µM | 4.27 µM | 2.4 µM | -13% | -67% | 99% | -87% | 0.513 µM | 0.128 µM | 0.257 µM | 0.129 µM | 0.257 µM | 100% | 40% | 36% | 1.35 µM | 2.75 µM | growth at 80 µM [2]: 18%; Activity [4]: inactive; GI50 [6]: 22.9 µM; CC50 [6, 36]: > 75.9 µM; TGI ([6]; read-out: pTGI (converted)): 39.8 µM; Activity [10]: inactive; growth at 8 µM [11]: 82%; Activity [12]: inactive; growth at 0.8 µM [13]: 128%; Activity [16]: inactive; Activity [17]: inactive; growth at 0.08 µM [18]: 123%; growth at 0.008 µM [19]: 122%; growth at 80 µM [20]: -31%; growth at 80 µM [23]: -7%
2 | C/C=C1\NC(=O)[C@H](Cc2ccccc2)NC(=O)[C@@H](C(C)C)NC(=O)[C@@H]([C@@H](C)CC)NC(=O)[C@H](NC(=O)[C@H](NC(=O)[C@H](CCCNCc2ccc(F)c(C)c2)NC(=O)[C@H]2CCCN2C(=O)[C@H](NC(=O)[C@@H](NC(=O)[C@@H](NC(=O)[C@H](NC(=O)CCCC(C)C)C(C)C)[C@@H](C)O)C(C)C)C(C)C)[C@@H](C)CC)[C@@H](C)OC(=O)[C@H](C(C)C)NC1=O | inactive | 1.26 µM | 4.17 µM | 2.29 µM | -80% | -76% | 106% | -96% | 0.468 µM | 0.123 µM | 0.24 µM | 0.123 µM | 0.24 µM | 106% | 3% | -5% | 1.29 µM | 2.45 µM | Activity [25]: inactive; growth at 80 µM [26]: -56%; growth at 8 µM [27]: -86%; Activity [28]: inactive; growth at 0.8 µM [29]: 103%; growth at 0.08 µM [30]: 150%; Activity [31]: inactive; Activity [32]: inactive; Activity [33]: inactive; GI50 [34]: 1.45 µM; CC50 [34, 36]: 4.79 µM; TGI ([34]; read-out: pTGI (converted)): 2.63 µM; Activity [35]: inactive; LC50 (concentration killing 50% of cells) [24]: 4.79 µM
